Reference: ChEMBL document CHEMBL3745677, “Discovery of 6-(4-{[5-Cyclopropyl-3-(2,6-dichlorophenyl)isoxazol-4-yl]methoxy}piperidin-1-yl)-1-methyl-1H-indole-3-carboxylic Acid: A Novel FXR Agonist for the Treatment of Dyslipidemia” (J Med Chem, 2015)

Key:
[1] = Tmax in cynomolgus monkey at 3 mg/kg, po by LC-MS/MS analysis; assay type: ADME, organism-based, Macaca fascicularis; conditions: in vivo
Method in brief: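 Oral/nasogastric dosing at 3 mpk in 1.0% CMC/0.25% PS80/0.05% antifoam in purified water. Plasma samples collected and analyzed by LC-MS/MS; parameters reported as mean ± SD, N=2-3.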

[2] = target: T1, Glucocorticoid receptor (Homo sapiens, UniProt P04150); experiment: Agonist activity at glucocorticoid receptor (unknown origin) expressed in HEK293 cells assessed as transcriptional activation; assay type: cell-based
T1 sequence (P04150 whole entry): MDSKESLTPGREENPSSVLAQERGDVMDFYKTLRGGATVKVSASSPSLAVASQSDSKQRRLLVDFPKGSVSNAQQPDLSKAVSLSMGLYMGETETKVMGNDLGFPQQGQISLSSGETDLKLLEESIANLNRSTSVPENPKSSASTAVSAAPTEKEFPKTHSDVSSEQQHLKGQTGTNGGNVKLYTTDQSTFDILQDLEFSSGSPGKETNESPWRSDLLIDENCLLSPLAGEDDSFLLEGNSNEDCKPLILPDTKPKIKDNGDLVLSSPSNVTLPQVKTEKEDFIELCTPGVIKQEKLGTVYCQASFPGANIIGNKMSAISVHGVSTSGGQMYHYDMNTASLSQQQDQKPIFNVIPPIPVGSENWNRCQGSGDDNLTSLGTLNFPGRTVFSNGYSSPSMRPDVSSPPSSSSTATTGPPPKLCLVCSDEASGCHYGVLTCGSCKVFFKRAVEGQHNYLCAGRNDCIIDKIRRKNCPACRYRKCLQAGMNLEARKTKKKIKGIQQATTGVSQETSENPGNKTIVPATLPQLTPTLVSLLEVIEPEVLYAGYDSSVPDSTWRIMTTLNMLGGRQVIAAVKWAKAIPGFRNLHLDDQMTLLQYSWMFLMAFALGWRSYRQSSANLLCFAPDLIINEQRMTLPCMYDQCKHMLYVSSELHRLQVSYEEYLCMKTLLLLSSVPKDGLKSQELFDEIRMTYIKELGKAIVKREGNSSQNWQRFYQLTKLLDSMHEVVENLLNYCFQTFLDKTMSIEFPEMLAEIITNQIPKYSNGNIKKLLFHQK

[3] = tested on: Rattus norvegicus; experiment: Antidyslipidemic activity in ZDF rat assessed as HDL level at 3 mg/kg for 9 days by FPLC analysis (reference value: 48.3 mg/dL); assay type: functional, Zucker
[4] = target: T2, Androgen receptor (Homo sapiens, UniProt P10275); experiment: Agonist activity at androgen receptor (unknown origin) expressed in HEK293 cells assessed as transcriptional activation; assay type: cell-based
T2 sequence (P10275 whole entry): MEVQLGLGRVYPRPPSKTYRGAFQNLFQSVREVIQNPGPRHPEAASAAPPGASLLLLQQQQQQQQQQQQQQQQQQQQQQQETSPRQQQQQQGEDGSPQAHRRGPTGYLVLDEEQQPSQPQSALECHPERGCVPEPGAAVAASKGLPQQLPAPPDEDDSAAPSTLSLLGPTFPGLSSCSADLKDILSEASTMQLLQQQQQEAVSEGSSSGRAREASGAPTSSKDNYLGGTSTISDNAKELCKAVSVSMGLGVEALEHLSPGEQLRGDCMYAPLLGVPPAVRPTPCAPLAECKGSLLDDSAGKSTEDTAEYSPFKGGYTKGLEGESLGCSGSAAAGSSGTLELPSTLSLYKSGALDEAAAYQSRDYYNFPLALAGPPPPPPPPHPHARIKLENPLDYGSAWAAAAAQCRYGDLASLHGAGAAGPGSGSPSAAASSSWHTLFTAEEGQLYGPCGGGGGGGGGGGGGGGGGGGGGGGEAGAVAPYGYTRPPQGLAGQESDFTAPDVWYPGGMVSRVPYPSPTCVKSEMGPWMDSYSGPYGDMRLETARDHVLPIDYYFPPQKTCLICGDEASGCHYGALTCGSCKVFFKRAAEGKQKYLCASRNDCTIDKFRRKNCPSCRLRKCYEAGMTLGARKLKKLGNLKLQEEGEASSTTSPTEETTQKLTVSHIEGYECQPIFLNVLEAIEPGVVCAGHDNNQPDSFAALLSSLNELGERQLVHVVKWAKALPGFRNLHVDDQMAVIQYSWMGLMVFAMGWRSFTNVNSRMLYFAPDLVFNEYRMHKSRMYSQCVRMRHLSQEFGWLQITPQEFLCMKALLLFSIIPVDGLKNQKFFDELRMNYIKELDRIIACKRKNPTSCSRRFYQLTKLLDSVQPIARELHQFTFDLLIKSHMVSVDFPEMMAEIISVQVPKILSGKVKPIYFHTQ

[5] = tested on: Rattus norvegicus; experiment: Antidyslipidemic activity in ZDF rat assessed as VLDL level at 30 mg/kg for 9 days by FPLC analysis (reference value: 35 mg/dL); assay type: functional, Zucker
[6] = tested on: Mus musculus; experiment: Antidyslipidemic activity in western-diet fed mouse expressing LDL-receptor (-/-) assessed as decrease in triglyceride level at 10 mg/kg qd for a week administered via gavage […]; assay type: functional; conditions: po
Method in brief: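 Male LDLR null mice, six per group, were gavaged once daily for one week with compound (in situ sodium salt) or vehicle (5% Solutol, 5% EtOH, 1% wt/v CMC) at 5 mL/kg. On day 7 they were bled by cardiac puncture under CO2 anaesthesia. Serum cholesterol and triglycerides were measured enzymatically on a clinical chemistry analyser (mean ± SD, n=6). ED50 was obtained by nonlinear regression.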

Structure (SMILES): Cn1cc(C(=O)O)c2ccc(N3CCC(OCc4c(-c5c(Cl)cccc5Cl)noc4C4CC4)CC3)cc21 [TERN-101]
- Tmax [1]: 3.33 h
- EC50 [2]: > 10 µM
- Activity [3]: 62.5 mg/dL
- EC50 [4]: > 10 µM
- Activity [5]: 13.2 mg/dL
- inhibition in vivo at 10 mg/kg [6]: 76%
